The text below walks through data of ChEMBL document CHEMBL5038594, “Structural Fine-Tuning of Desmuramylpeptide NOD2 Agonists Defines Their In Vivo Adjuvant Activity” (J Med Chem, 2021).

Activity calls are given as the source filed them. The calls are words filed in the database; no cut-off is given here.

The test system of data set [1] is Mus musculus. Put plainly: Immuno-adjuvant activity in NIH/OlaHsd mouse assessed as increase in ovalbumin specific IgG production in sera at 0.30 micromol administered subcutaneously on day 1 and as booster dose on day 21 with ovalbumin loaded neutral liposomes and measured 1 week post booster dose by ELISA. Format: functional, organism-based. The following applies: dose 0.3 µmol, time 28.0 day. Summed up:
(§1)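 Groups of 5 female NIH/OlaHsd mice, 2.0–2.5 months old, immunized with ovalbumin-loaded neutral liposomes (10 μg ovalbumin per dose) containing 0.30 μmol adjuvant per dose, plus one booster dose. Serum ovalbumin-specific IgG, IgG1 and IgG2a measured 1 week after the booster. Mean ± SEM of 5 mice.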
Background: An ELISA detects its analyte on a solid surface through an enzyme-linked reagent.

In data set [2] the test system is Mus musculus. Put plainly: Immuno-adjuvant activity in NIH/OlaHsd mouse assessed as increase in ovalbumin specific […] associated IgG1 production in sera at 0.30 micromol administered subcutaneously on day 1 and as booster dose on day 21 with ovalbumin loaded neutral liposomes and measured 1 week post booster dose by ELISA. The data set is classed as functional, organism-based. As to conditions: dose 0.3 µmol, time 28.0 day. Summed up: as §1

Data set [3] can be described thus: Cytotoxicity against HEK-Blue hNOD2 cells assessed as reduction in metabolic activity at 20 uM incubated for 18 hrs by MTS assay. Format: toxicity, cell-based. The following applies: human, hek-blue hnod2, 18 h. Summed up:
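HEK-Blue NOD2 cells, 40 000 per well, exposed to 20 μM compound or 0.1% DMSO for 18 h at 37 °C, 5% CO2. Metabolic activity measured by MTS (CellTiter 96 AQueous One) reagent. Duplicates, two independent biological replicates.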
In general terms: Formazan colour is commonly taken as a measure of viable cells.

The target in data set [4] is T1, Nucleotide-binding oligomerization domain-containing protein 1 (Homo sapiens) (UniProt Q9Y239).
T1 sequence (whole entry): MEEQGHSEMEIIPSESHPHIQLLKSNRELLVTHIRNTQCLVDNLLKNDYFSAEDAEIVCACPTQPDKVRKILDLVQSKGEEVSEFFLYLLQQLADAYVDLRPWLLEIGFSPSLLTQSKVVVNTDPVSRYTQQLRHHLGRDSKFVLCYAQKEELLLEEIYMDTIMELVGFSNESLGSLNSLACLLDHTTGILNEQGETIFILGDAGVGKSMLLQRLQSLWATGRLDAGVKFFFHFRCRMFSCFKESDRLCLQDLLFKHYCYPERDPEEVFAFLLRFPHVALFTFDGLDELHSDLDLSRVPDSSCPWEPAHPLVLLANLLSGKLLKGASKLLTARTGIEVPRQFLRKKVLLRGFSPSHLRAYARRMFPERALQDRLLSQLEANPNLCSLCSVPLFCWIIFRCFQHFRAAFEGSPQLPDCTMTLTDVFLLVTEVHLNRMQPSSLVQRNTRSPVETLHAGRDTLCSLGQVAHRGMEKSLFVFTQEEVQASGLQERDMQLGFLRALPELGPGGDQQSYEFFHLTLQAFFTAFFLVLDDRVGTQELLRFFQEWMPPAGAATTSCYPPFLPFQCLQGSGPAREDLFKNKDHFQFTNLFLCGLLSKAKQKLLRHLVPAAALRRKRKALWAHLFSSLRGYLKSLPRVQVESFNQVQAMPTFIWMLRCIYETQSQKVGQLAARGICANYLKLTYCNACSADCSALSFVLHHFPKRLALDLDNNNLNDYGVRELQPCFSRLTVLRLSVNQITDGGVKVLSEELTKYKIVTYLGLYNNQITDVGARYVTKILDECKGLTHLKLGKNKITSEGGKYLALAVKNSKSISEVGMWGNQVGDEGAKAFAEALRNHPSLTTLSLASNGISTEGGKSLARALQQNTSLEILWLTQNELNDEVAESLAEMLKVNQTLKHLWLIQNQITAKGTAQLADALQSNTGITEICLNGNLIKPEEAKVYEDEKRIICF
Put plainly: Agonist activity at NOD1 in HEK-Blue hNOD2 cells assessed as increase in NFkappaB transactivation-mediated SEAP activity measured after 18 hrs by spectrophotometric method. Format: cell-based. As to conditions: HEK-Blue hNOD1, in the assay text read “HEK-Blue hNOD1 cells” for “HEK-Blue hNOD2 cells”. An outline of the steps: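 Counter-screen in HEK-Blue NOD1 cells (HEK293 stably expressing human NOD1 plus an NF-κB-inducible SEAP reporter), seeded at 2.5 × 10^5 cells/mL in HEK-Blue detection medium. Compounds at 2 μM versus 0.1% DMSO vehicle, 18 h at 37 °C, 5% CO2. SEAP read as absorbance at 630 nm. Duplicates, at least two independent experiments.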

Data set [5] has as its system PBMC. Put plainly: Immunostimulatory activity in human PBMC cells assessed as increase in IL-6 production at 2 uM incubated for 18 hrs by flow cytometry analysis. The data set is classed as functional, cell-based. An outline of the steps: (§2)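 Human PBMCs from healthy donors, 1 × 10^6 cells/mL in RPMI 1640 with 10% FBS, treated with 2 μM compound or 0.1% DMSO, without or with LPS 10 ng/mL, for 18 h at 37 °C. Supernatant cytokines quantified by cytometric bead array (human inflammatory panel) on a flow cytometer against recombinant standards. Four independent donors. Repeated-measures one-way ANOVA with Dunnett.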
A general note: A flow cytometer gives signals particle by particle.

Data set [6] deals with PBMC. Put plainly: Immunostimulatory activity in human PBMC cells assessed as increase in IL-8 production at 2 uM incubated for 18 hrs by flow cytometry analysis. Format: functional, cell-based. Summed up: as §2
Data set [7] relates to PBMC. Put plainly: Immunostimulatory activity in human PBMC cells assessed as increase in IL-1beta production at 2 uM incubated for 18 hrs by flow cytometry analysis. The data set is classed as functional, cell-based. An outline of the steps:
as §2

Data set [8] relates to PBMC. Put plainly: Immunostimulatory activity in human PBMC cells assessed as increase in TNF-alpha production at 2 uM incubated for 18 hrs by flow cytometry analysis. The data set is classed as functional, cell-based. An outline of the steps: as §2
Data set [9] relates to PBMC. Put plainly: Immunostimulatory activity in human PBMC cells assessed as increase in LPS-induced IL-8 production at 2 uM incubated for 18 hrs by flow cytometry analysis. Format: functional, cell-based. An outline of the steps:
as §2

For data set [10], the system named is PBMC. Put plainly: Immunostimulatory activity in human PBMC cells assessed as increase in LPS-induced IL-6 production at 2 uM incubated for 18 hrs by flow cytometry analysis. Format: functional, cell-based. Summed up:
as §2

For data set [11], the system named is PBMC. Put plainly: Immunostimulatory activity in human PBMC cells assessed as increase in LPS-induced IL-1beta production at 2 uM incubated for 18 hrs by flow cytometry analysis. The data set is classed as functional, cell-based. An outline of the steps: as §2
Data set [12] relates to PBMC. Put plainly: Immunostimulatory activity in human PBMC cells assessed as increase in LPS-induced TNF-alpha production at 2 uM incubated for 18 hrs by flow cytometry analysis. Format: functional, cell-based. Summed up:
as §2

Data set [13] deals with BMDC. Put plainly: Induction of mouse BMDC-mediated ovalbumin specific CD4+ T cell activation assessed as increase in CD25 expression at 10 uM incubated for 72 hrs by CFSE staining based flow cytometric analysis. Format: functional. Summed up: (§3)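 BMDCs from C57BL/6 mouse tibia (7 days in GM-CSF 20 ng/mL, >90% CD11c+) pulsed 18 h with compound (1 or 10 μM) plus ovalbumin 50 μg/mL, then washed. They were cocultured 72 h with CFSE-labelled naive OT-II CD4+ T cells. CD25+/CFSE-low fraction of live Thy1.2+CD4+ cells read by flow cytometry; supernatant cytokines also measured. Duplicates of two independent experiments.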

Data set [14] has as its system BMDC. Put plainly: Induction of mouse BMDC-mediated ovalbumin specific CD4+ T cell activation assessed as increase in CD25 expression at 1 uM incubated for 72 hrs by CFSE staining based flow cytometric analysis. The data set is classed as functional. Summed up: as §3
Data set [15] deals with BMDC. Put plainly: Induction of mouse BMDC-mediated ovalbumin specific CD4+ T cell activation assessed as increase in IL-2 production at 10 uM incubated for 72 hrs by flow cytometric analysis. The data set is classed as functional, cell-based. An outline of the steps:
as §3

The subject of data set [16] is BMDC. Put plainly: Induction of mouse BMDC-mediated ovalbumin specific CD4+ T cell activation assessed as increase in IL-6 production at 10 uM incubated for 72 hrs by flow cytometric analysis. The data set is classed as functional, cell-based. Summed up: as §3
The test system of data set [17] is BMDC. Put plainly: Induction of mouse BMDC-mediated ovalbumin specific CD4+ T cell activation assessed as increase in IFN-gamma production at 10 uM incubated for 72 hrs by flow cytometric analysis. The data set is classed as functional, cell-based. An outline of the steps: as §3
In data set [18] the test system is BMDC. Put plainly: Induction of mouse BMDC-mediated ovalbumin specific CD4+ T cell activation assessed as increase in TNF-alpha production at 10 uM incubated for 72 hrs by flow cytometric analysis. Format: functional, cell-based. An outline of the steps: as §3
Data set [19] concerns BMDC. Put plainly: Induction of mouse BMDC-mediated ovalbumin specific CD4+ T cell activation assessed as increase in IL-17A production at 10 uM incubated for 72 hrs by flow cytometric analysis. Format: functional, cell-based. Summed up:
as §3

The subject of data set [20] is Mus musculus. Put plainly: Immuno-adjuvant activity in NIH/OlaHsd mouse assessed as increase in ovalbumin specific […] associated IgG2a production in sera at 0.30 micromol administered subcutaneously on day 1 and as booster dose on day 21 with ovalbumin loaded neutral liposomes and measured 1 week post booster dose by ELISA. As to conditions: dose 0.3 µmol, time 28.0 day. The data set is classed as functional, organism-based. Summed up: as §1

For data set [21], the system named is Mus musculus. Put plainly: Immuno-adjuvant activity in NIH/OlaHsd mouse assessed as increase in ovalbumin specific […] associated IgG1 production in sera at 0.15 micromol administered subcutaneously on day 1 and as booster dose on day 21 and 28 with ovalbumin loaded liposomes by ELISA. The data set is classed as functional, organism-based. As to conditions: dose 0.15 µmol, time 28.0 day. An outline of the steps:
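Groups of 5 female NIH/OlaHsd mice, 2.0–2.5 months old, immunized with ovalbumin-loaded liposomes (10 μg ovalbumin per dose) containing 0.15 μmol adjuvant per dose. Liposomes were neutral (PC–cholesterol 7:5), anionic (PC–cholesterol–dicetylphosphate 7:5:1) or mannosylated (PC–cholesterol–mannose-PEG-PA 7:5:0.5). Serum ovalbumin-specific IgG, IgG1 and IgG2a measured 1 week after the second booster. Mean ± SEM.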

`CCOC(=O)CC[C@@H](NC(=O)[C@@H](NC(=O)CNC(=O)/C=C/c1ccc(O)c(OC)c1)C(C)C)C(=O)OCC`: the outcome in the data set with Mus musculus [1] and with Mus musculus [2] was Active. Moreover, in [3], the Activity entry is recorded as “Non-Toxic”. Besides, in data set [4], the outcome was inactive.
Regarding `CCCCCCCCCCCCCCCCCC(=O)Oc1ccc(/C=C/C(=O)NCC(=O)N[C@H](C(=O)N[C@H](CCC(=O)OCC)C(=O)OCC)[C@@H](C)O)cc1OC`, the result (in the data set with PBMC [5]; with PBMC [6]; in the data set with PBMC [7]; with PBMC [8]; in the data set with Mus musculus [2]; in data set [4]) was inactive. The result with PBMC [9], with PBMC [10], in the data set on PBMC [11] and in the data set on PBMC [12] was Active. Also, in [3], the Activity entry is “Non-Toxic”.
On to `COc1cc(/C=C/C(=O)NCC(=O)N[C@H](C(=O)N[C@H](CCC(=O)OC2CCCC2)C(=O)OC2CCCC2)C(C)C)ccc1O`, for which the outcome in the data set on PBMC [5], with PBMC [6], with PBMC [7], in the data set with PBMC [8], in the data set with PBMC [9] and in the data set on PBMC [10] was Active. For the same compound, the result with PBMC [11], in the data set with PBMC [12], with BMDC [13], in the data set with BMDC [14], in the data set on BMDC [15] and with BMDC [16] was Active. For the same compound, the outcome in the data set with BMDC [17], with BMDC [18] and with BMDC [19] was Active. Also, the result (in the data set on Mus musculus [1]; in the data set with Mus musculus [20]; in [4]) was inactive. In addition, the Activity entry in data set [3] is “Non-Toxic”.
Turning to `CC(=O)N[C@H]1C(O)O[C@H](CO)[C@@H](O)[C@@H]1O[C@H](C)C(=O)N[C@@H](C)C(=O)N[C@H](CCC(=O)O)C(N)=O` (stereo partly specified) [MURAMYL DIPEPTIDE], the outcome in the data set with PBMC [5], in the data set with PBMC [6], in the data set with PBMC [7], in the data set on PBMC [8], in the data set with PBMC [9] and with PBMC [10] was Active. Also, the outcome in the data set with PBMC [11], in the data set on PBMC [12] and in the data set with Mus musculus [21] was Active. The Activity entry in [3] is “Non-Toxic”. The outcome in data set [4] was inactive.
For the compound `CCCCCCCCCCCC(=O)Oc1ccc(/C=C/C(=O)NCC(=O)N[C@H](C(=O)N[C@H](CCC(=O)OCC)C(=O)OCC)C(C)C)cc1OC`, the result in the data set with PBMC [5], in the data set on PBMC [6], with PBMC [7], in the data set on PBMC [8], in the data set on PBMC [9] and in the data set with PBMC [10] was Active. The result in the data set with PBMC [11] and in the data set on PBMC [12] was Active. The outcome (in the data set on Mus musculus [20]; in [4]) was inactive. For the same compound, the Activity entry in [3] was “Non-Toxic”.
Take `CCOC(=O)CC[C@@H](NC(=O)[C@@H](NC(=O)CNC(=O)/C=C/c1ccc(OC(C)=O)c(OC)c1)C(C)C)C(=O)OCC`: the outcome in the data set with PBMC [5], with PBMC [6], in the data set on PBMC [7], in the data set with PBMC [8], in the data set on PBMC [9] and in the data set with PBMC [10] was Active. Further, the outcome with PBMC [11] and in the data set with PBMC [12] was Active. In addition, the Activity result in data set [3] is listed as “Non-Toxic”. Further, the outcome in data set [4] was inactive.
